Activity calls are given as the source filed them. The rule behind the calls is not given here.
tested on: Colletotrichum fragariae; assay: Antifungal activity against Colletotrichum fragariae assessed as zone of inhibition; type: functional
Method in brief: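 Direct 1D-TLC bioautography on glass-backed Si gel plates (activated 1 h at 100 °C). Standards were applied at […] from 5 µM ethanolic solutions (1 × 10-5 µmol/spot) and developed in 1:1 EtOAc/hexanes. Plates were sprayed three times with conidia (ca. 3 × 10^5/mL) in PDB with 0.1% agar and 0.1% Tween-80, then incubated at 24 °C with a 12 h photoperiod. Inhibition zones were measured after 4 days.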

COC(=O)Nc1nc2ccccc2[nH]1 [CARBENDAZIM] and COC(=O)NC(=S)Nc1ccccc1NC(=S)NC(=O)OC [THIOPHANATE METHYL] are the same in inhibition zone (IZ): 24 mm2 for the first, 24 mm2 for the second.

First: CC(=O)O.CCCCCCCCCCCCNC(=N)N [DODINE]
Second: CO/C=C(/C(=O)OC)c1ccccc1Oc1cc(Oc2ccccc2C#N)ncn1 [AZOXYSTROBIN]
The inhibition zone (IZ) of the first is lower: 20 mm2 for the first, 80 mm2 for the second.

First: O=[N+]([O-])c1c(Cl)c(Cl)c(Cl)c(Cl)c1Cl [PENTACHLORONITROBENZENE]
Second: Nc1c(Cl)cc([N+](=O)[O-])cc1Cl [ALLISAN]
The inhibition zone (IZ) of the first is lower: 5 mm2 for the first, 80 mm2 for the second.

C=CC1(C)OC(=O)N(c2cc(Cl)cc(Cl)c2)C1=O (stereo not given) [VINCLOZOLIN] gave an inhibition zone (IZ) of 48 mm2.

c1ccc2[nH]c(-c3cscn3)nc2c1 was tested, and the Activity was “inactive”.
For CC(C)Oc1cccc(NC(=O)c2ccccc2C(F)(F)F)c1, the Activity was “inactive”.
O=CNC(N1CCN(C(NC=O)C(Cl)(Cl)Cl)CC1)C(Cl)(Cl)Cl (stereo not given) was tested, and the Activity was “inactive”.
